Assay outcomes as filed in PubChem.
Rows were chosen to be rich in hits. Some 2.3% of all compounds tested hit in one or more screens of this group.
PME-1 primary – PME-1 (human) inhibition; Q9Y570; recombinant PME-1, FP-Rh probe fluorescence polarization; inhibition, % at 5.9 µM; 320,000 compounds, 0.53% hits;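 active = inhibition above the campaign mean of all compounds plus 3 SD, cut at about 26% in these data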;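 note: competitive labeling of PME-1 active site by serine hydrolase directed probe; inhibitors block probe labeling so polarization falls and inhibition rises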
Target sequence (Q9Y570 whole entry, looked up): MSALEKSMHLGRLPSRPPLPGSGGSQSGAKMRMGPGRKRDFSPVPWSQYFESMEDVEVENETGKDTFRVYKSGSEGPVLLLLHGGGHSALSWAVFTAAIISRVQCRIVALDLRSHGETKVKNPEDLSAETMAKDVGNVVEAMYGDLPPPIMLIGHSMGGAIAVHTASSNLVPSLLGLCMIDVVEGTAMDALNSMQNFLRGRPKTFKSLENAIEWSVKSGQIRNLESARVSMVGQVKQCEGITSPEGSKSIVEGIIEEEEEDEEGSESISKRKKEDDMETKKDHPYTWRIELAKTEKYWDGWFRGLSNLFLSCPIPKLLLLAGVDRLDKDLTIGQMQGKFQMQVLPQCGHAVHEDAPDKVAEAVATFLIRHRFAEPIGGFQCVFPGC
RBBP9 inh – human RBBP9 hydrolase inhibition; O75884; recombinant RBBP9, FP-Rh probe fluorescence polarization; inhibition, % at 7.94 µM; 220,000 compounds, 0.2% hits;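 active = inhibition above the campaign mean of all tested compounds plus 3 SD, cut at about 14% in these data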
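Test system – recombinant human RBBP9 · Input – RBBP9 2.5 µM in dispensing solution, pre-mixing · Medium – Tris buffer pH 8.0, NaCl, Pluronic · Schedule – preincubation 30 min plus labeling 45 min at 25 °C · Measured by – fluorescence polarization · Measure – % inhibition · Controls – DMSO and no-protein wells · Replicates – one well per compound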
PAD4 FP inh – inhibitors of human PAD4; Q9UM07; recombinant PAD4, RCA probe fluorescence polarization; inhibition, % at 6.36 µM; 330,000 compounds, 0.41% hits;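 active = percent inhibition above a cutoff equal to the mean of all tested compounds plus 3 SD, cut at about 15% in these data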
PRMT1 FP inh – inhibitors of human PRMT1. Q99873. recombinant PRMT1, activity-based probe fluorescence polarization. inhibition, % at 2.79 µM. 370,000 compounds, 1.3% hits. AID 652257;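 active = inhibition above about 21% made by adding two undisclosed values, limit read from the data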
Fam108B inh – blocks mouse Fam108B hydrolase in RBBP9 counter-screen; recombinant Fam108B, FP-Rh probe fluorescence polarization; inhibition, % at 9.51 µM; 300,000 compounds, 0.33% hits; AID 1947;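 active = inhibition above the screen mean inhibition plus 3 SD, computed separately per campaign, cut at about 18% in these data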;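 note: inhibitors lower polarization as less probe binds the enzyme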
GSTO1 inh – counter-screen for RBBP9 inhibitors: inhibitors of human GSTO1; P78417; recombinant GSTO1, activity-based probe fluorescence polarization; inhibition, % at 5.96 µM; 300,000 compounds, 1.1% hits; AID 1974;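 active = inhibition above the campaign mean inhibition plus 3 SD, cut at about 35% in these data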
Target sequence (P78417 whole entry, looked up): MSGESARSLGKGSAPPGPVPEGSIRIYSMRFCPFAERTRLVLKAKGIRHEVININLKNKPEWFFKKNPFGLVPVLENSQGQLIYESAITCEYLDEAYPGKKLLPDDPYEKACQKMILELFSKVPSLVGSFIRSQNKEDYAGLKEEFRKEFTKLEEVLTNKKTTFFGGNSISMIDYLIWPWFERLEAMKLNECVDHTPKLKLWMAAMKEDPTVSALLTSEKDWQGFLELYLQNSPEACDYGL
PRMT1 inh conf – confirmation of human PRMT1 inhibitors | shares compounds with PRMT1 FP inh | inhibition, % at 2.79 µM | 3,300 compounds, 42% hits | AID 687036 | recombinant His-PRMT1, activity-based probe fluorescence polarization;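 active = mean inhibition across replicates above the hit cutoff derived for the earlier primary screen, cut at about 22% in these data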
A number is an active result; - = inactive; . = no result shown.

SMILES | PME-1 primary | RBBP9 inh | PAD4 FP inh | PRMT1 FP inh | Fam108B inh | GSTO1 inh | PRMT1 inh conf
CN(C)CCn1nnnc1SCC1=C(C(=O)O)N2C(=O)[C@@H](NC(=O)Cc3csc(N)n3)[C@H]2SC1 | - | . | - | 45.6 | - | - | -
N#CC1(C#N)C(c2ccccc2)OC23CCCCC2C1(C#N)C(=N)O3 (stereo not drawn) | - | - | - | - | - | - | .
COC(=O)[C@@]1(Cc2ccccc2)[C@H]2C(=O)N(C)C(=O)[C@H]2[C@H]2CN=C(SCC3CC3)N21 | . | . | - | - | . | . | .
NC1=NC(=O)CC(C(=O)NCCc2ccccc2)S1 (stereo not drawn) | - | - | - | 29.7 | - | - | -
COc1ccc2c3c(ccc2c1)C(=O)/C(=C/O)CC3 | . | . | . | 29.6 | . | . | 24.2
Cc1nnc(SCC2=C(C(=O)O)N3C(=O)C(NC(=O)COc4ccccc4)C3SC2)s1 (stereo not drawn) | . | . | . | 38.4 | . | . | 69.0
O=C(C1=NOC2(C1)C(=O)N(Cc1ccccc1)c1ccccc12)N1CCOCC1 (stereo not drawn) | . | . | . | - | . | . | .
S=c1[nH]nc(C2CCCCC2)n1/N=C/c1ccccc1 | - | . | - | - | - | - | .
Cc1cc(C)cc(NC(=S)NCc2cccs2)c1 | - | - | - | - | - | - | .
O=C1C2C3C=CC(C3)C2C(=O)N1CCCCCCN1C(=O)C2C3C=CC(C3)C2C1=O (stereo not drawn) | - | - | - | - | - | - | .
CCOc1ccc(C(=O)NN2C(=O)C3C4C=CC(O4)C3C2=O)cc1 (stereo not drawn) | - | - | - | 53 | - | - | -
C[C@@H]1CN([C@@H](C)CO)C(=O)CCCn2nncc2CO[C@H]1CN(C)Cc1ccc2c(c1)OCCO2 | . | . | . | - | . | . | .
O=C(O)CN1C(=O)C=CC1=O | . | . | . | 63.6 | . | . | 74.7
O=C(CC(Nc1ccccc1Cl)C(=O)O)c1ccccc1 (stereo not drawn) | - | - | - | 30.8 | - | - | -
COC(=O)[C@@]1(Cc2ccc(F)cc2)[C@H]2c3cc(C(=O)N4CCCC4)n(Cc4cc(C)n(C)n4)c3C[C@H]2CN1C(=O)c1ccccc1 | . | . | . | - | . | . | .
CN(C)CCP(=O)(c1ccccc1)c1ccccc1 | - | - | - | - | - | - | .
O=C(Nc1ccc(C(=O)O)cc1)/C(=C\c1ccco1)NC(=O)c1ccc(Br)o1 | - | . | - | 25 | - | - | -
CN(C)S(=O)(=O)c1cccc(-n2sc3ccccc3c2=O)c1 | - | - | 26.7 | 101.5 | - | - | 94.8
CCn1c(C)nc2cc(C(=O)N/N=C/c3ccc(O)c(O)c3O)ccc21 | . | - | . | 42.8 | . | . | 43.0
CC(C)Oc1ccc(C(=O)CCN2CCOCC2)cc1 | - | . | - | - | - | - | .
O=S(=O)(Nc1cc(Sc2cccc3cccnc23)c(O)c2ccccc12)c1ccccc1 | . | - | . | 91.2 | . | . | 67.2
COc1ccc(NC(=S)N(CCC(C)C)C2CCN(C(C)C)CC2)cc1Cl | - | . | - | 54.0 | - | - | 54.5
O=C(O)CCNS(=O)(=O)c1ccc2c(c1)OCCCO2 | - | - | - | - | - | - | .
CS(=O)(=O)c1ccc(NS(=O)(=O)c2ccc3ccccc3c2)cc1 | - | . | - | - | - | - | .
COc1ccc(CCNC2CC(=O)N(CCc3ccc(OC)c(OC)c3)C2=O)cc1 (stereo not drawn) | - | - | - | 77.6 | - | - | -
SMILES | PME-1 primary | RBBP9 inh | PAD4 FP inh | PRMT1 FP inh | Fam108B inh | GSTO1 inh | PRMT1 inh conf
O=C(NCc1ccco1)c1ccc2c(c1)N(Cc1ccccc1)C(=O)CS2=O (stereo not drawn) | - | - | - | - | - | - | .
Cc1ccc(-c2nnc(COC(=O)c3cc(=O)[nH]c4ccccc34)o2)cc1 | - | . | - | - | - | - | .
Cc1ccc(-n2c(SCC(=O)c3ccc4ccccc4c3)nnc2-c2cccnc2)cc1 | . | . | . | - | . | . | .
CCCn1c(C)cc(C(=O)COc2ccc(C)nc2[N+](=O)[O-])c1C | - | - | - | - | - | - | .
Cc1ccc(NC(=O)CNc2cccc(S(=O)(=O)N3CCCCC3)c2)cc1F | - | . | - | - | - | - | .
CC(Oc1ccccc1)C(=O)Nc1nnc(S(=O)(=O)N(C)c2ccccc2)s1 (stereo not drawn) | - | . | - | - | - | - | .
CCN(CC)S(=O)(=O)c1ccc(Oc2ccccc2)cc1 | - | - | - | - | - | - | .
CCC1C2CN(C(C)=O)CC=C2C(C#N)=C(N)C1(C#N)C#N (stereo not drawn) | - | - | - | - | - | - | .
CCOC(=O)N1CCC(NC(=O)CCc2nc(-c3ccccc3F)no2)CC1 | - | - | - | - | - | - | .
O=C(Nc1cccc(Cl)c1)c1ccc(F)c(S(=O)(=O)NCc2cccs2)c1 | - | - | - | - | - | - | .
Cc1cccc(NS(=O)(=O)c2ccc3c(c2)CCC(=O)N3)c1 | - | . | - | - | - | - | .
CCOC(=O)C1CCCN(S(=O)(=O)c2cc3c(cc2Cl)NC(=O)CO3)C1 (stereo not drawn) | - | . | - | 34 | - | - | -
Cc1nnc(SCC2=C(C(=O)O)N3C(=O)C(NC(=O)Cn4nc(C(F)F)cc4C)C3SC2)s1 (stereo not drawn) | - | - | - | 25.1 | - | - | 28.9
COc1ccc2c(Cl)c(C(=O)N/N=C3\CCCC(=O)C3)sc2c1 | - | - | - | 38 | - | - | -
CCCOc1ccc(N2C(=O)CC(N3CCC(c4nncn4CC)CC3)C2=O)cc1 (stereo not drawn) | - | - | - | 39 | - | - | -
CC(=O)c1cccc(N=c2scc(-c3ccc(S(=O)(=O)N4CCOCC4)cc3)n2CCO)c1 | - | - | - | 69 | - | - | -
CCN=C1NN=C(c2ccc(C)cc2)CS1 | - | - | - | - | - | - | .
Oc1c(C(Nc2cccc(C(F)(F)F)c2)c2cccnc2)ccc2cccnc12 (stereo not drawn) | - | - | - | - | - | - | .
O=C(Nc1ccc(C(=O)O)cc1)/C(=C\c1ccco1)NC(=O)c1ccc(Br)cc1 | . | . | . | 34 | . | . | -
COc1ccc2cc3[n+](cc2c1O)CCc1cc2c(cc1-3)OCO2 | . | . | . | - | . | . | .
CCC(C(=O)NC1C(=O)N2C(C(=O)O)=C(CSc3nnc(C)s3)CSC12)c1ccccc1 (stereo not drawn) | - | . | - | 28.4 | . | . | -
COC(=O)C1CN(Cc2ccc(OC)cc2)CCS(=O)(=O)N1Cc1cn(Cc2ccc(OC)cc2)nn1 (stereo not drawn) | . | . | . | - | . | . | .
Oc1ccc(Cl)cc1C=Nc1ccc2c3c(cccc13)CC2 | - | - | - | 39.2 | - | - | -
O=C(CCCSc1ccc(Cl)cc1)Nc1cc(S(=O)(=O)N2CCOCC2)ccc1O | - | . | - | 48.7 | . | . | 21.8
CCN1CCN(C2CC(=O)NC2=O)CC1 (stereo not drawn) | - | - | - | . | - | - | .
SMILES | PME-1 primary | RBBP9 inh | PAD4 FP inh | PRMT1 FP inh | Fam108B inh | GSTO1 inh | PRMT1 inh conf
CCOC(=O)C1Nc2ccc(C(=O)O)cc2C2C=CCC12 (stereo not drawn) | - | . | - | 30 | - | - | 38
COc1ccc2[nH]c(C)c(CCN(Cc3cccs3)C(=S)Nc3ccccc3)c2c1 | - | - | - | 28.8 | - | - | -
Cc1cc(C)nc(SCC(=O)NC2=NC(=O)C(C)S2)n1 (stereo not drawn) | - | - | - | - | - | - | .
Cc1c(Cl)cccc1NC(CC(=O)c1ccccc1)C(=O)O (stereo not drawn) | - | - | - | 34.8 | - | - | -
O=C1C=C(O)c2cccc3cccc1c23 | - | . | - | 47.7 | - | - | -
Oc1cc(Nc2ccccc2)cc2cccnc12 | . | . | - | - | . | . | .
CCNc1nc(NCC)n2c(SCC(=O)Nc3ccccc3F)nnc2n1 | - | . | - | 27 | - | - | -
